Measured values from different studies.
Read-out: metabolic stability
Species: human

| Structure (SMILES) | medium | tested at | pH | half-life |
| --- | --- | --- | --- | --- |
| CC(C)(C)C[C@@H]1N[C@@H](C(=O)N[C@H]2C[C@@](C)(O)C2)[C@H](c2cccc(Cl)c2F)[C@]12C(=O)Nc1cc(Cl)ccc12 | liver microsomes | – | – | > 60 min |
| O=C(OC(C(F)(F)F)C(F)(F)F)N1CCc2ccccc2C1 | liver microsomes | – | – | 21 min |
| O=C1CCN(C(=O)Nc2ccc(F)c(Cl)c2)[C@H]2CCCC[C@@H]12 (relative stereo) | liver microsomes | – | – | > 56 min |
| CCCCOC(=O)NS(=O)(=O)c1sc(CC(C)C)cc1-c1ccc(OC(F)(F)F)c(Cn2ccnc2)c1 | liver microsomes | 1 µM | pH 7.4 | 10 min |
| CCN(CC)S(=O)(=O)c1ccc(S(=O)(=O)N2CCC[C@@H](C(=O)N3CCC(F)(F)CC3)C2)cc1 | liver microsomes | 1.05 µM | – | 2.7 min |
| CCCCOC(=O)NS(=O)(=O)c1sc(CC(C)C)cc1-c1cccc2c1CN(C(C)=O)C2 | liver microsomes | 1 µM | pH 7.4 | 15 min |
| CCSC1CC(=O)C(C)(CCC(=O)Nc2c(O)ccc(C(=O)O)c2O)C2C3CC4CC12CC4(C)O3 (stereo not shown) | liver microsomes | – | – | 22 min |
| CO[C@@H](C[C@H]1C(C)=CC[C@@H]2[C@]3(C)C[C@H](O[C@@H]4O[C@@H](C)[C@H](OC(=O)c5cccc(O)c5)[C@@H](O[C@@H]5O[C@H](CO)[C@@H](O)[C@H](O)[C@H]5NC(C)=O)[C@H]4O)[C@@H](O)C(C)(C)[C@H]3CC[C@]21C)[C@H](N)C(=O)O.O=C(O)C(F)(F)F | hepatocytes | 1 µM | – | > 360 min |
| CCNc1nc2c(c(N3CC(=O)Nc4cc(OC)ccc43)n1)CCC2 | liver microsomes | – | – | 16.7 min |
| COc1ccc([C@@H]2Sc3ccccc3N(CCN(C)C)C(=O)[C@@H]2OC(C)=O)cc1 | hepatocytes | 1 µM | – | 91.8 min |
| CC[C@@H]1C=CC(=O)O[C@@H]1C[C@@H](O)[C@H](C)[C@H](O)[C@@H](C)Cc1ccc(F)cc1 | liver microsomes | – | – | < 7.7 min |
| Cc1cccc(-n2ncc(Br)c(Br)c2=O)c1 | liver microsomes | – | – | 7.1 min |
| CC(C)NCC(O)COc1cccc2ccccc12 (stereo not shown) | liver microsomes | 1 µM | – | 57.8 min |
| C/C=C/C[C@H](C)[C@@H](OC)[C@@H](C)[C@H](O)C[C@H]1OC(=O)C=C[C@H]1CC | liver microsomes | – | – | 6.7 min |
| COc1ccc(CNc2c(CO)cnc3c(C4CC4)cc(C#N)cc23)cc1Cl | liver microsomes | – | – | 19.5 min |
| O=S(=O)(Nc1cccc(-c2nnn[nH]2)c1)c1cc(Cl)c(Cl)cc1Cl | liver microsomes | – | – | 88 min |
| CCOC(=O)NS(=O)(=O)c1sc(CC(C)C)cc1-c1ccc2c(c1)CN(C)C(=O)C2 | liver microsomes | 1 µM | pH 7.4 | 7.8 min |
| Cc1ccc(S(=O)(=O)Nc2cccc(-c3nnn[nH]3)c2)cc1C(F)(F)F | liver microsomes | – | – | 4 min |
| CCOc1ccc2ccc(=O)oc2c1 | liver microsomes | 1 µM | pH 7.4 | 10 min |
| CCCCOC(=O)NS(=O)(=O)c1sc(CC(C)C)cc1-c1ccc2c(c1)CCN(C(C)=O)C2 | liver microsomes | 1 µM | pH 7.4 | 8.7 min |
| CC[C@@H]1C=CC(=O)O[C@@H]1C[C@@H](O)[C@H](C)[C@H](OC)[C@@H](C)Cc1ccccc1 | liver microsomes | – | – | 5.4 min |
| CCS(=O)(=O)Nc1cccc(-c2cn(C)c(=O)c3ccccc23)c1 | liver microsomes | – | – | 315 min |
| C[C@H](CCCOc1cccc(CO)c1)[C@H]1CC[C@H]2[C@@H]3CC=C4C[C@@H](O)CC[C@]4(C)[C@H]3CC[C@]12C | liver microsomes | 1 µM | pH 7.4 | 330 min |
| O=C(N[C@H](Cc1c[nH]c2ccccc12)C(=O)Nc1ccncc1)c1ccc(-c2cccc(F)c2)cc1F | liver microsomes | – | – | 18 min |
| CNS(=O)(=O)Cc1ccc2[nH]cc(CCN(C)C)c2c1 | hepatocytes | 5 µM | – | 448 min |
| O=C(N[C@H](Cc1c[nH]c2ccccc12)C(=O)Nc1ccncc1)c1ccc(-c2cc(F)ccc2F)cc1F | liver microsomes | – | – | 17 min |
| O=C(c1ccc(F)cc1)C1CCN(CCn2c(=O)[nH]c3ccccc3c2=O)CC1 | liver microsomes | – | – | 38.8 min |
| O=C(CC1Cc2ccccc2C1)N[C@H](CN1CCCC1)[C@H](O)c1ccc2c(c1)OCCO2 | liver microsomes | – | – | 28 min |
